From ChEMBL document CHEMBL5724801, “EUbOPEN Chemogenomics Library - Multiplex” (2024)
Where “and” joins values, the source holds several entries; their conditions need not be identical. Equal values may be shown once.

Test system: HEK-293T
Assay: Multiplex assay against HEK293T
Format: toxicity, cell-based
Settings: human
Method in brief: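 Live cells were stained at seeding with Hoechst33342, BioTracker Green Microtubule Cytoskeleton Dye, MitoTracker Red and Annexin V Alexa Fluor 680, then imaged on a CQ1 microscope at 37°C and 5% CO2 after compound addition. CellPathfinder machine-learning gating split cells into Hoechst high-intensity objects or normal cells. Normal cells were split into healthy, pyknosed or fragmented nuclei, and pyknosed cells into mitotic or apoptotic. Tubulin, mitochondrial-mass and membrane-permeability phenotypes are per cents of healthy-nucleus cells.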

[1] = 12 h, 1 µM, compound concentration 1 uM
[2] = 12 h, 10 µM, compound concentration 10 uM
[3] = 24 h, 1 µM, compound concentration 1 uM
[4] = 24 h, 10 µM, compound concentration 10 uM
[5] = 48 h, 1 µM, compound concentration 1 uM
[6] = 48 h, 10 µM, compound concentration 10 uM

Structure (SMILES): O=S(=O)(c1ccccc1)c1cnc2c(N3CCNCC3)cccc2c1 [INTEPIRDINE]
- Population Apoptotic (%) [1]: 40% and 50%
- Population Fragmented Nuclei (%) [1]: 7%
- Population Healthy Nuclei (%) [1]: 80% and 74%
- Population Hoechst High Intensity Objects (%) [1]: 7% and 10%
- Population Membrane Permeable-Phenotype (%) [1]: 0%
- Population Mitochondria Different-Phenotype (%) [1]: 54% and 69%
- Population Mitotic Cells (%) [1]: 60% and 50%
- Population Normal (%) [1]: 92% and 89%
- Population Pyknosed Nuclei (%) [1]: 12% and 17%
- Population Tubulin-Different-Phenotype (%) [1]: 43% and 23%
- Total Cell Count [1]: 403 and 336
- Population Apoptotic (%) [2]: 51% and 46%
- Population Fragmented Nuclei (%) [2]: 8% and 4%
- Population Healthy Nuclei (%) [2]: 72% and 79%
- Population Hoechst High Intensity Objects (%) [2]: 10% and 7%
- Population Membrane Permeable-Phenotype (%) [2]: 0%
- Population Mitochondria Different-Phenotype (%) [2]: 70% and 76%
- Population Mitotic Cells (%) [2]: 48% and 53%
- Population Normal (%) [2]: 89% and 92%
- Population Pyknosed Nuclei (%) [2]: 18% and 15%
- Population Tubulin-Different-Phenotype (%) [2]: 58% and 50%
- Total Cell Count [2]: 326 and 349
- Population Apoptotic (%) [3]: 28% and 58%
- Population Fragmented Nuclei (%) [3]: 6% and 7%
- Population Healthy Nuclei (%) [3]: 80% and 85%
- Population Hoechst High Intensity Objects (%) [3]: 5%
- Population Membrane Permeable-Phenotype (%) [3]: 0%
- Population Mitochondria Different-Phenotype (%) [3]: 35% and 43%
- Population Mitotic Cells (%) [3]: 71% and 41%
- Population Normal (%) [3]: 94%
- Population Pyknosed Nuclei (%) [3]: 12% and 7%
- Population Tubulin-Different-Phenotype (%) [3]: 26% and 14%
- Total Cell Count [3]: 530 and 416
- Population Apoptotic (%) [4]: 52% and 51%
- Population Fragmented Nuclei (%) [4]: 11% and 9%
- Population Healthy Nuclei (%) [4]: 75% and 82%
- Population Hoechst High Intensity Objects (%) [4]: 6% and 4%
- Population Membrane Permeable-Phenotype (%) [4]: 0%
- Population Mitochondria Different-Phenotype (%) [4]: 50% and 61%
- Population Mitotic Cells (%) [4]: 47% and 48%
- Population Normal (%) [4]: 93% and 95%
- Population Pyknosed Nuclei (%) [4]: 12% and 8%
- Population Tubulin-Different-Phenotype (%) [4]: 33% and 42%
- Total Cell Count [4]: 439 and 458
- Population Apoptotic (%) [5]: 17% and 25%
- Population Fragmented Nuclei (%) [5]: 12% and 13%
- Population Healthy Nuclei (%) [5]: 80% and 79%
- Population Hoechst High Intensity Objects (%) [5]: 4% and 3%
- Population Membrane Permeable-Phenotype (%) [5]: 1% and 0%
- Population Mitochondria Different-Phenotype (%) [5]: 25% and 26%
- Population Mitotic Cells (%) [5]: 82% and 75%
- Population Normal (%) [5]: 95% and 96%
- Population Pyknosed Nuclei (%) [5]: 7% and 6%
- Population Tubulin-Different-Phenotype (%) [5]: 16% and 12%
- Total Cell Count [5]: 866 and 641
- Population Apoptotic (%) [6]: 40% and 18%
- Population Fragmented Nuclei (%) [6]: 14% and 11%
- Population Healthy Nuclei (%) [6]: 75% and 82%
- Population Hoechst High Intensity Objects (%) [6]: 4%
- Population Membrane Permeable-Phenotype (%) [6]: 0%
- Population Mitochondria Different-Phenotype (%) [6]: 45% and 38%
- Population Mitotic Cells (%) [6]: 59% and 81%
- Population Normal (%) [6]: 95%
- Population Pyknosed Nuclei (%) [6]: 10% and 5%
- Population Tubulin-Different-Phenotype (%) [6]: 30% and 27%
- Total Cell Count [6]: 606 and 673

Structure (SMILES): C=C(C)[C@H]1CN[C@H](C(=O)O)[C@H]1CC(=O)O [KAINIC ACID]
- Population Apoptotic (%) [1]: 11.5% and 6.48%
- Population Fragmented Nuclei (%) [1]: 2.06% and 6.54%
- Population Healthy Nuclei (%) [1]: 64.6% and 22.88%
- Population Hoechst High Intensity Objects (%) [1]: 0%
- Population Membrane Permeable-Phenotype (%) [1]: 0.91% and 0%
- Population Mitochondria Different-Phenotype (%) [1]: 37.44% and 14.29%
- Population Mitotic Cells (%) [1]: 88.5% and 93.52%
- Population Normal (%) [1]: 100%
- Population Pyknosed Nuclei (%) [1]: 33.33% and 70.59%
- Total Cell Count [1]: 339 and 153
- Population Apoptotic (%) [2]: 12.5% and 13.33%
- Population Fragmented Nuclei (%) [2]: 12.27% and 2.55%
- Population Hoechst High Intensity Objects (%) [2]: 0.26% and 0%
- Population Membrane Permeable-Phenotype (%) [2]: 0%
- Population Mitochondria Different-Phenotype (%) [2]: 22.58% and 24.24%
- Population Mitotic Cells (%) [2]: 87.5% and 86.67%
- Population Normal (%) [2]: 99.74% and 100%
- Total Cell Count [2]: 384 and 157
- Population Apoptotic (%) [3]: 14% and 18.07%
- Population Fragmented Nuclei (%) [3]: 2.44% and 4.97%
- Population Healthy Nuclei (%) [3]: 77.19% and 43.48%
- Population Hoechst High Intensity Objects (%) [3]: 0%
- Population Membrane Permeable-Phenotype (%) [3]: 0.79% and 1.43%
- Population Mitochondria Different-Phenotype (%) [3]: 12.14% and 7.14%
- Population Mitotic Cells (%) [3]: 86% and 81.93%
- Population Normal (%) [3]: 100%
- Population Pyknosed Nuclei (%) [3]: 20.37% and 51.55%
- Population Tubulin-Different-Phenotype (%) [3]: 8.97% and 5.71%
- Population Apoptotic (%) [4]: 9.33% and 14.16%
- Population Fragmented Nuclei (%) [4]: 9.95% and 0%
- Population Healthy Nuclei (%) [4]: 77.19% and 40.84%
- Population Hoechst High Intensity Objects (%) [4]: 0%
- Population Membrane Permeable-Phenotype (%) [4]: 0.22% and 0%
- Population Mitochondria Different-Phenotype (%) [4]: 11.33% and 7.69%
- Population Mitotic Cells (%) [4]: 90.67% and 85.84%
- Population Normal (%) [4]: 100%
- Population Tubulin-Different-Phenotype (%) [4]: 4.89% and 1.28%
- Population Apoptotic (%) [5]: 7.41% and 12.12%
- Population Fragmented Nuclei (%) [5]: 6.01% and 2.75%
- Population Healthy Nuclei (%) [5]: 85.97% and 71.37%
- Population Hoechst High Intensity Objects (%) [5]: 0.07% and 0%
- Population Membrane Permeable-Phenotype (%) [5]: 5.09% and 4.4%
- Population Mitochondria Different-Phenotype (%) [5]: 10.62% and 17.03%
- Population Mitotic Cells (%) [5]: 92.59% and 87.88%
- Population Normal (%) [5]: 99.93% and 100%
- Population Apoptotic (%) [6]: 13.71% and 22.5%
- Population Fragmented Nuclei (%) [6]: 7.14% and 1.13%
- Population Healthy Nuclei (%) [6]: 83.02% and 68.8%
- Population Hoechst High Intensity Objects (%) [6]: 0% and 0.75%
- Population Membrane Permeable-Phenotype (%) [6]: 4.88% and 2.19%
- Population Mitochondria Different-Phenotype (%) [6]: 10.71% and 14.75%
- Population Mitotic Cells (%) [6]: 86.29% and 77.5%
- Population Normal (%) [6]: 100% and 99.25%
